Experimental data pooled from the literature.
Compare with care: the assays were run in different laboratories.
Sample: plasma

SMILES	test system	conditions	Cmax
CCN(CC)Cc1ccc2cc(COC(=O)Nc3ccc(C(=O)NO)cc3)ccc2c1	male Sprague-Dawley rat	oral, 10 mg/kg	2650 ng/mL
CONC(=O)c1cccc2c1cc(C)n2-c1nc2c(c(NCc3ccccc3)n1)CCCN2	male Sprague-Dawley rat	intravenous, 1 mg/kg, single dose	28.2 ng/mL
C1=C/COCc2cc(ccc2OCCN2CCCC2)Nc2nccc(n2)-c2cccc(c2)COC/1	male Sprague-Dawley rat	oral, 36 mg/kg	333 ng/mL
C[C@H]1[C@@H](O)O[C@@H]2O[C@@]3(C)CC[C@H]4[C@H](C)CC[C@@H]1[C@@]24OO3	male Sprague-Dawley rat	oral, 10 mg/kg	169 ng/mL
CC[C@@H]([C@H](C)O)n1ncn(-c2ccc(N3CCN(c4ccc(OC[C@@H]5CO[C@@](Cn6cncn6)(c6ccc(F)cc6F)C5)cc4)CC3)cc2)c1=O	Sprague-Dawley rat	oral, 40 mg/kg	703 ng/mL
CCCCCCCCCC(=O)N[C@@H](Cc1c[nH]c2ccccc12)C(=O)N[C@H](CC(N)=O)C(=O)N[C@@H](CC(=O)O)C(=O)N[C@@H]1C(=O)NCC(=O)N[C@@H](CCCN)C(=O)N[C@@H](CC(=O)O)C(=O)N[C@H](C)C(=O)N[C@@H](CC(=O)O)C(=O)NCC(=O)N[C@H](CO)C(=O)N[C@@H]([C@H](C)CC(=O)O)C(=O)N[C@@H](CC(=O)c2ccccc2N)C(=O)O[C@@H]1C	male Wistar rat	subcutaneous, 125 mg/kg, single dose	205000 ng/mL
COc1ccc(N(Cc2csc(-c3ccccc3)n2)C(=O)CCCCCC(=O)NO)cc1	female Sprague-Dawley rat	intravenous, 5 mg/kg	150 ng/mL
COc1cc(-c2cc(C(C)=O)n3ccccc23)c(OC)cc1Cn1ccnc1	male Sprague-Dawley rat	oral, 5 mg/kg	876 ng/mL
C=CC(=O)N1CCC[C@@H](n2nc(-c3ccc(Oc4ccccc4)cc3)c3c(N)ncnc32)C1	rat	oral, 40 mg/kg	84.4 ng/mL
O=C1CCC(N2Cc3cc(C4CCN(Cc5ccccc5)CC4)ccc3C2=O)C(=O)N1 (centres unmarked)	male Sprague-Dawley rat	intravenous, 1 mg/kg	113 ng/mL
CCCCC(=O)Nc1ccc(-c2ccc3ncn(CCC)c(=O)c3c2)cn1	male rat	oral, 10 mg/kg	966 ng/mL
C[C@@]12C[C@@]3(O)O[C@@H](O1)[C@]1(COC(=O)c4ccccc4)[C@H]3C[C@@]12O[C@@H]1O[C@H](CO)[C@@H](O)[C@H](O)[C@H]1O	male Sprague-Dawley rat	oral, 80 mg/kg	1.13 ng/mL
COc1nc(-c2cccc(-c3ccccc3)c2C)ccc1CNCCNC(=O)CCCCCCCCCCC(=O)N1CCN(CCNC(=O)c2cc3c(=O)n4cccc(C)c4nc3n(CCc3cccs3)c2=N)CC1	male Sprague-Dawley rat	intravenous, 2 mg/kg	1800 ng/mL
CCCc1nc2c(C)cc(-c3nc4ccccc4n3C)cc2n1Cc1ccc(-c2ccccc2C(=O)O)cc1	male Sprague-Dawley rat	oral, 8 mg/kg, single dose	136 ng/mL
Nc1ccn([C@@H]2O[C@H](CO)[C@@H](O)C2(F)F)c(=O)n1	male Sprague-Dawley rat	intraperitoneal, 5 mg/kg	12500 ng/mL
CC[C@H](C)[C@H](NC(=O)[C@@H]1CCCN1C(=O)CNC(=O)[C@H](Cc1ccccc1)NC(=O)[C@H](CC(N)=O)NC(=O)[C@H](CC(N)=O)NC(=O)[C@H](CO)NC(=O)[C@H](CO)NC(=O)[C@H](Cc1c[nH]cn1)NC(=O)[C@H](CCCNC(=N)N)NC(=O)[C@H](CC(C)C)NC(=O)[C@H](Cc1ccccc1)NC(=O)[C@H](CCC(=O)O)NC(=O)[C@H](C)NC(=O)[C@H](CC(C)C)NC(=O)[C@H](CCCNC(=N)N)NC(=O)[C@H](CCC(N)=O)NC(=O)[C@@H](NC(=O)[C@H](C)NC(=O)[C@@H]1CSSC[C@H](NC(=O)[C@H](CCCCN)NC(=O)CC[C@H](NC(=O)CCCCCCCCCCCCCCCCCCC(=O)O)C(=O)O)C(=O)N[C@@H](CC(N)=O)C(=O)N[C@@H]([C@@H](C)O)C(=O)N[C@@H](C)C(=O)N[C@@H]([C@@H](C)O)C(=O)N1)[C@@H](C)O)C(=O)N[C@@H](CC(C)C)C(=O)N1CCC[C@H]1C(=O)N1CCC[C@H]1C(=O)N[C@H](C(=O)N[C@@H](CC(N)=O)C(=O)N[C@H](C(=O)NCC(=O)N[C@@H](CO)C(=O)N[C@@H](CC(N)=O)C(=O)N[C@H](C(=O)N1CCC[C@H]1C(N)=O)[C@@H](C)O)C(C)C)[C@@H](C)O	male Sprague-Dawley rat	subcutaneous, 30 nmol/kg, single dose	98.8 nM
C[C@H]1Oc2cc(cnc2N)-c2c(nn(C)c2C#N)CN(C)C(=O)c2ccc(F)cc21	Sprague-Dawley rat	intravenous, 1 mg/kg, single dose	2250 ng/mL
